The text below walks through data of PMC5837702 (Toxicological Sciences, 2017).

Values joined by “and” are separate entries in the source; they are usually repeats but may differ in a detail not shown here. Equal values may be shown once. “Also recorded” adds a separate entry of the source. Some results are limits rather than exact numbers.

The test system of data set [1] is Salmonella Typhimurium TA98. Description: Bacterial reverse mutation test. Type of data set: cell-based. The note with it: for Induction of revertant colonies compared with vehicle control: absence of metabolic activation; for Induction of revertants: presence of S9.
Data set [2] relates to Balb/c 3T3 clone A31-1-1 cells. Description: BALB/c 3T3 cell transformation assay. The data set is classed as cell-based. The note with it: for Induction of foci / cell transformation: concentrations of up to 50 µM.
The test system of data set [3] is mouse fibroblast C3H/M2 cells. The note with it: ref Pfau etal., 1999, cited from earlier work; for Malignant transformation: in the presence of rat-liver S9; for Cell transformation: without metabolic activation.
The test system of data set [4] is human colon epithelial cells (HCEC). Description: Cytotoxicity, CellTiter-Glo luminescent cell viability assay. Type of data set: cell-based. The note with it: for LOAEL / NOAEL / BMD5 / BMD10 / BMDU5 / BMDL10 / BMDL5 / BMDU10 / IC50: 24 h; for BMD5: 5% benchmark dose; for BMD10: 10% benchmark dose; for BMDU5: highest benchmark dose upper bound, Hill models; for BMDU5 / BMDL5: 5% response; for BMDL10: lower bound; for BMDL10 / BMDU10: 10% response; for BMDL5: lowest benchmark dose lower bound, exponential models; for BMDU10: upper bound; for IC10 (95% CI): mean of 3 experiments; for IC50: Homo sapiens, read-out: IC50 (95% CI). On the technique in general: Cellular ATP, detected with luciferase, serves as a proxy for viable cell number.

Data set [5] deals with L. rossiae DSM 15184. The data set can be described thus: Microbial MelQx transformation in mYCFA with glycerol. The data set is classed as in vitro ADME, Lactobacillus rossiae. The note with it: 100 µM MelQx, anaerobic, 37 °C, 3 days.
For data set [6], the system named is L. reuteri ATCC 55730. Described as above. The data set is classed as in vitro ADME, Lactobacillus reuteri. The note with it: 100 µM MelQx, anaerobic, 37 °C, 3 days.
Data set [7] deals with complex human gut microbiota. The data set can be described thus: MelQx transformation by complex human colon microbiota. The note with it: absence of glycerol, 100 μM MelQx, 37 °C, 72 h. Type of data set: in vitro ADME. The essentials: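 Faecal microbiota from a healthy person were immobilised in gellan-xanthan gel beads under strict anaerobiosis and inoculated (30% v/v) into a proximal-colon reactor (37 °C, pH 5.7). It was linked to a distal-colon reactor (37 °C, pH 6.8). PC and DC effluents seeded triplicate mYCFA batch fermentations. Supernatants were alkalinised with Na2CO3, extracted thrice with ethyl acetate, concentrated and analysed by LC-ESI-MS2.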

Data set [8] deals with bacteria. The note with it: cited from earlier work; for Mutagenic activity: 1 µg/plate, similar experimental conditions, ref Vanhaecke etal., 2008b.
A short description of data set [9]: Stability of MelQx-M1 under Ames assay conditions. The note with it: 10% rat liver S9, 1 µM, 30 min, 37 °C. The data set is classed as in vitro ADME.
For data set [10], the system named is human colon epithelial cells from a different origin. The note with it: in presence of sulfotransferases; ref Herbst etal. (2006); cited from earlier work.
Data set [11] relates to bacteria. Description: Ames test. The data set is classed as cell-based. The note with it: 1 µg/plate, expectation of the authors.
For data set [12], the system named is BALB/c 3T3 cells. The note with it: non-cytotoxic concentrations; ref Nicken etal., 2015; cited from earlier work.
Data set [13] has as its system rat intestinal tissues. The note with it: ref Nicken etal., 2015; cited from earlier work.
The mark [14] stands for this setting: −S9, dose 5 µg/plate, positive control.
[15] abbreviates: +S9, dose 0.08 µM (0.01 µg/plate).
The mark [16] stands for this setting: +S9, dose 0.2 µM (0.23 µM in text; 0.03 µg/plate MelQx, 0.04 MelQx-M1).
[17] abbreviates: +S9, dose 0.8 µM (0.11 µg/plate MelQx, 0.13 MelQx-M1).
[18] abbreviates: +S9, dose 2.3 µM (0.32 µg/plate MelQx, 0.40 MelQx-M1).
Where [19] appears, read: +S9, dose 7.7 µM (1.1 µg/plate MelQx, 1.3 MelQx-M1).
The mark [20] stands for this setting: −S9, dose 0.08 µM (0.01 µg/plate).
Setting [21] is: −S9, dose 0.2 µM (0.03 µg/plate MelQx, 0.04 MelQx-M1).
[22] abbreviates: −S9, dose 0.8 µM (0.11 µg/plate MelQx, 0.13 MelQx-M1).
[23] abbreviates: −S9, dose 2.3 µM (0.32 µg/plate MelQx, 0.40 MelQx-M1).
Where [24] appears, read: −S9, dose 7.7 µM (1.1 µg/plate MelQx, 1.3 MelQx-M1).
Where [25] appears, read: 0.1 µM, 72 h exposure, n = 9–10.
Where [26] appears, read: 0.5 µM, 72 h exposure, n = 9–10.

In [1] (setting [14]), `O=[N+]([O-])c1ccc2c(c1)Cc1ccccc1-2` [2-nitrofluorene, 2-Nitrofluorene] returned a Mutagenic activity of 616 ± 18 revertants/plate.

For the compound `Cc1ccc2cc3c(ccc4ccccc43)c3c2c1CC3` [3-methylcholanthrene], in data set [2] (15 µM, positive control), the “Number of foci per plate” value was “Medium (control), 0.1% DMSO, 15 µM 3-methylcholanthrene (MCA, positive control) induced 0.2 ± 0.4, 0 ± 0, and 14.1 ± 4.5 foci per plate, respectively. NT, not tested in this study. Data are displayed as mean ± SD (n = 9–10)”.

In data set [1] (setting [14]), `Nc1ccc([N+](=O)[O-])cc1N` [4-NPD, 4-nitro-o-phenylenediamine] registered a Mutagenic activity of 695 ± 5 revertants/plate.

Take `Cn1c(N)nc2c3cccnc3ccc21` [IQ, 2-amino-3-methylimidazo[4,5-f]quinoline]: in data set [3], the Malignant transformation result was “all induced malignant transformation” and the Cell transformation entry is “none of the HCAs induced cell transformation”.

On to `Cc1cnc2ccc3c(nc(N)n3C)c2n1` [MelQx, 2-Amino-3,8-dimethylimidazo[4,5-f]quinoxaline], for which the LOAEL (commonly the lowest tested level that showed an adverse finding) in data set [4] came to 50 µM. The NOAEL – broadly, the highest tested level that showed no adverse finding – in data set [4] stood at 10 µM. For the same compound, the BMD5 in data set [4] stood at 26.5 µM. The BMD10 in [4] stood at 55.2 µM. In addition, the BMDU5 in [4] worked out at 55.8 µM. In data set [4], this compound returned a BMDL10 of 8.8 µM. The same compound had a BMDL5 in data set [4] of 4.1 µM. The BMDU10 in data set [4] is recorded as 87.6 µM. For the same compound, the “Concentrations that reduced cell viability” value in data set [4] (24 h exposure) is recorded as no less than 50 µM. Also, the “IC10 (95% CI)” value in [4] (24 h exposure) is recorded as 52 (31–87) µM. Besides, the IC50 (as a rule, the concentration at which inhibition is half-maximal) in data set [4] came out at 272 µM. For the same compound, the Mutagenic activity in data set [1] (setting [15]) is recorded as 352 ± 4 revertants/plate; in [1] (setting [16]) it was 980 ± 20 revertants/plate; in data set [1] (setting [17]), 1264 ± 38 revertants/plate; in [1] (setting [18]), 1449 ± 132 revertants/plate; in data set [1] (setting [19]) it was greater than 1500 revertants/plate; in data set [1] (+S9, dose 23–769 µM (3.2–107 µg/plate)), greater than 1500 revertants/plate. Moreover, the Mutagenic activity was 23 ± 1 revertants/plate in data set [1] (setting [20]); 21 ± 2 revertants/plate in data set [1] (setting [21]); 20 ± 1 revertants/plate in [1] (setting [22]); 21 ± 1 revertants/plate in data set [1] (setting [23]); 20 ± 1 revertants/plate in [1] (setting [24]); 21–22 revertants/plate in data set [1] (−S9, dose 23–769 µM (3.2–107 µg/plate)). The “Induction of revertant colonies compared with vehicle control” value in data set [1] was “did not induce a significantly higher number of revertant colonies”. For the same compound, in data set [1], the Induction of revertants result is “induced a significant and concentration-dependent increase of the number of revertants”. Further, the “Number of foci per plate” value is recorded as 0.1 ± 0.3 in data set [2] (setting [25]); 0.5 ± 0.7 in data set [2] (setting [26]); 0.1 ± 0.3 in data set [2] (5 µM, 72 h exposure, n = 9–10); 0.6 ± 0.7 in [2] (10 µM, 72 h exposure, n = 9–10); 0.6 ± 1.2 in data set [2] (50 µM, 72 h exposure, n = 9–10). Further, the “Induction of foci / cell transformation” value in [2] is “neither MelQx nor MelQx-M1 induced a significant amount of foci; also recorded: no detectable cell transformation”. The entries for the “Transformation efficiency on the basis of peak area (LC-ESI-MS2)” value in [5] and in [6] were 72% ± 1.5% and 87% ± 0.9%, respectively. For the same compound, the “Transformation of MelQx to MelQx-M1” value in data set [7] was “no transformation”. For the same compound, the “Mutagenicity relative to PhIP” value in data set [8] (Ames test, ref Pfau etal., 1999) is “about 10 times”. Moreover, in [3], the Malignant transformation entry is recorded as “all induced malignant transformation”. Besides, the Cell transformation entry in data set [3] is reported as “none of the HCAs induced cell transformation”.

As to `Cc1cnc2ccc3c(c2n1)N1CCC(O)N=C1N3C` (stereo not drawn) [MelQx-M1, 9-hydroxyl-2,7-dimethyl-7,9,10,11-tetrahydropyrimido[2′,1′:2,3]imidazo[4,5-f]quinoxaline], in data set [4], the LOAEL was determined as 350 µM. This compound came in with an NOAEL in [4] of 200 µM. Further, the BMD5 in data set [4] was found to be 262.2 µM. The same compound displayed a BMD10 in data set [4] of 334.6 µM. In data set [4], the BMDU5 was 334 µM and 333.7 µM. The compound further gave a BMDL10 in [4] of 272.8 µM. In addition, the BMDL5 in data set [4] is 204 µM and 204.1 µM. In data set [4], this compound yielded a BMDU10 of 366.1 µM. The “IC10 (95% CI)” value in [4] (24 h exposure) is reported as 316 (285–351) µM. The IC50 in [4] is 617 µM. The Mutagenic activity was 44 ± 1 revertants/plate in [1] (setting [15]); 66 ± 5 revertants/plate in data set [1] (setting [16]); 182 ± 13 revertants/plate in data set [1] (setting [17]); 358 ± 4 revertants/plate in data set [1] (setting [18]); 770 ± 7 revertants/plate in data set [1] (setting [19]); 1000 ± 20 revertants/plate in data set [1] (+S9, dose 23 µM (4.0 µg/plate)). Besides, the Mutagenic activity is reported as greater than 1500 revertants/plate in data set [1] (+S9, dose 77–769 µM (14–135 µg/plate)); 21 ± 1 revertants/plate in data set [1] (setting [20]); 21 ± 1 revertants/plate in data set [1] (setting [21]); 21 ± 1 revertants/plate in data set [1] (setting [22]); 22 ± 2 revertants/plate in [1] (setting [23]); 31 ± 2 revertants/plate in data set [1] (setting [24]). Further, the Mutagenic activity in [1] (−S9, dose 23 µM (4.0 µg/plate)) is recorded as 32 ± 3 revertants/plate; in data set [1] (−S9, dose 77–769 µM (14–135 µg/plate)) it was 41–54 revertants/plate. The “Induction of revertant colonies compared with vehicle control” value in [1] is reported as “did not induce a significantly higher number of revertant colonies”. Further, the “Mutagenic activity relative to MelQx in terms of revertants/plate” value in data set [1] (after microbial transformation of MelQx to MelQx-M1) is listed as 3%–26%. For the same compound, in [1], the Induction of revertants result is “induced a significant and concentration-dependent increase of the number of revertants”. The “Number of foci per plate” value in data set [2] (setting [25]) is given as 1.1 ± 1.2; in [2] (setting [26]), 0.1 ± 0.3; in data set [2] (1 µM, 72 h exposure, n = 9–10) it was 0.5 ± 0.7; in [2] (2 µM, 72 h exposure, n = 9–10), 0.1 ± 0.3; in [2] (3 µM, 72 h exposure, n = 9–10) it was 0.1 ± 0.3; in data set [2] (4 µM, 72 h exposure, n = 9–10), 0.2 ± 0.4. In addition, the “Number of foci per plate” value was found to be 0 ± 0 in data set [2] (5 µM, 72 h exposure, n = 9–10); 0.6 ± 0.8 in [2] (6 µM, 72 h exposure, n = 9–10); 0.7 ± 1.5 in data set [2] (7 µM, 72 h exposure, n = 9–10); 1.4 ± 2.2 in data set [2] (10 µM, 72 h exposure, n = 9–10); 0 ± 0 in data set [2] (50 µM, 72 h exposure, n = 9–10). Besides, the “Induction of foci / cell transformation” value in [2] is recorded as “neither MelQx nor MelQx-M1 induced a significant amount of foci; also recorded: no detectable cell transformation”. Moreover, the “Stability in the presence of S9” value in [9] is “generation of small amounts of MelQx as a decomposition product”.

As for `Cn1c(NO)nc2ncc(-c3ccccc3)cc21` [N-OH-PhIP, 2-hydroxyamino-1-methyl-6-phenylimidazo[4,5-b]pyridine], the Malignant transformation entry in data set [10] is “induced malignant transformation”.

Regarding `Cn1c(N)nc2ncc(-c3ccccc3)cc21` [PhIP, 2-amino-1-methyl-6-phenylimidazo[4,5-b]pyridine], in [8], the Mutagenic activity is on record as 1700 revertants/µg. In data set [3], the Malignant transformation result is “all induced malignant transformation” and the Cell transformation result is “none of the HCAs induced cell transformation”.

In data set [11], `C[n+]1c2n(c3ncc(-c4ccccc4)cc31)CCC(O)N2.[Cl-]` (stereo not drawn) [PhIP-M1, 7-hydroxy-5-methyl-3-phenyl-6,7,8,9-tetrahydropyrido[3’,2’:4,5]imidazo[1,2-a]pyrimidin-5-ium chloride] had an Expected mutagenic activity of 50 revertants/µg. Besides, in data set [8], the Mutagenic activity is 46 ± 2 revertants/µg. Further, in [12], the “Malignant transformation of BALB/c 3T3 cells” value is “did not induce malignant transformation; also recorded: does not induce cell transformation”. For the same compound, in [13], the Cytotoxicity result is “not being cytotoxic”.
